Experimental data from ChEMBL document CHEMBL4813913, “In vitro identification of imidazo[1,2-a]pyrazine-based antileishmanial agents and evaluation of L. major casein kinase 1 inhibition” (Eur J Med Chem, 2021).

How the values were obtained:
[1] = Selectivity index, ratio of CC50 for human MRC5 cells to IC50 for amastigote stage of Leishmania major (MHOM/IL/81/BNI) infected in BALB/c mouse peritoneal macrophages; type: toxicity; details: read-out: Ratio CC50/IC50
Summary of the method: (§1)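 Selectivity index is CC50 on RAW 264.7 or MRC-5 cells divided by IC50 on intracellular amastigotes.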

[2] = Selectivity index, ratio of CC50 for human MRC5 cells to IC50 for amastigote stage of Leishmania amazonensis (MHOM/BR/73/M2269) infected in mouse RAW264.7 cells; type: toxicity, cell-based; details: read-out: Ratio CC50/IC50; summary of the method: as §1
[3] = Selectivity index, ratio of CC50 for mouse RAW264.7 cells to IC50 for amastigote stage of Leishmania braziliensis (MHOM/BR/75/M2903b) infected in mouse RAW264.7 cells; type: toxicity, cell-based; details: read-out: Ratio CC50/IC50; summary of the method: as §1
[4] = tested on: Leishmania amazonensis; assay: Antileishmanial activity against amastigote stage Leishmania amazonensis (MHOM/BR/73/M2269) infected in mouse RAW264.7 cells assessed as reduction in parasitic proliferation measured by SYBR Green 1 dye based fluorescence assay; type: functional, organism-based; details: MHOM/BR/73/M2269, RAW264.7
Summary of the method: (§2)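 RAW 264.7 macrophages seeded at 100,000 cells/well in DMEM with 10% heat-inactivated FBS, 24 h at 37 °C, 5% CO₂. Infected with plateau-phase promastigotes (parasite:macrophage 16:1) for 24 h. Compounds serially diluted, final 391 nM–100 μM. Amastigote viability read by SYBR Green I after lysis and 3 freeze-thaw cycles. IC50 by nonlinear regression against excipient-treated controls. Miltefosine reference.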

[5] = Selectivity index, ratio of CC50 for mouse RAW264.7 cells to IC50 for amastigote stage of Leishmania donovani (MHOM/ET/67/HU3) infected in mouse RAW264.7 cells; type: toxicity, cell-based; details: read-out: Ratio CC50/IC50; summary of the method: as §1
[6] = tested on: Leishmania braziliensis; assay: Antileishmanial activity against amastigote stage of Leishmania braziliensis (MHOM/BR/75/M2903b) infected in mouse RAW264.7 cells assessed as reduction in parasitic proliferation measured by SYBR Green 1 dye based fluorescence assay; type: functional, organism-based; summary of the method: as §2
[7] = Selectivity index, ratio of CC50 for human MRC5 cells to IC50 for amastigote stage of Leishmania infantum (MHOM/FR/2008/LEM5700) infected in mouse RAW264.7 cells; type: toxicity, cell-based; details: read-out: Ratio CC50/IC50; summary of the method: as §1
[8] = Selectivity index, ratio of CC50 for mouse RAW264.7 cells to IC50 for amastigote stage of Leishmania major (MHOM/IL/81/BNI) infected in BALB/c mouse peritoneal macrophages; type: toxicity; details: read-out: Ratio CC50/IC50; summary of the method: as §1
[9] = Selectivity index, ratio of CC50 for human MRC5 cells to IC50 for amastigote stage of Leishmania braziliensis (MHOM/BR/75/M2903b) infected in mouse RAW264.7 cells; type: toxicity, cell-based; details: read-out: Ratio CC50/IC50; summary of the method: as §1
[10] = Cytotoxicity against human MRC5 cells assessed as reduction in cell viability measured after 96 hrs by resazurin assay; type: cell-based
Summary of the method: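 Human MRC-5 fibroblasts grown in RPMI 1640 with 10% FBS. Exposed to 100, 10 and 1 μM in triplicate for 96 h. Then 10 μL of 700 μM resazurin added for 4 h and fluorescence read. Value is the mean of triplicates.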

[11] = Cytotoxicity against mouse RAW264.7 cells assessed as reduction in cell growth measured after 48 hrs by SYBR Green 1 dye based fluorescence assay
Summary of the method: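 RAW 264.7 cells seeded at 100,000 cells/well in DMEM with 10% FBS, 24 h at 37 °C, 5% CO₂. Two-fold serial dilutions, final 49 nM–100 μM, for 48 h. Growth read by SYBR Green I. CC50 by nonlinear regression. Miltefosine reference; untreated cells as growth control.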

[12] = Selectivity index, ratio of CC50 for mouse RAW264.7 cells to IC50 for amastigote stage of Leishmania infantum (MHOM/FR/2008/LEM5700) infected in mouse RAW264.7 cells; type: toxicity, cell-based; details: read-out: Ratio CC50/IC50; summary of the method: as §1
[13] = Selectivity index, ratio of CC50 for human MRC5 cells to IC50 for amastigote stage of Leishmania donovani (MHOM/ET/67/HU3) infected in mouse RAW264.7 cells; type: toxicity, cell-based; details: read-out: Ratio CC50/IC50; summary of the method: as §1
[14] = tested on: Leishmania infantum; assay: Antileishmanial activity against amastigote stage of Leishmania infantum (MHOM/FR/2008/LEM5700) infected in mouse RAW264.7 cells assessed as reduction in parasitic proliferation measured by SYBR Green 1 dye based fluorescence assay; type: functional, organism-based; details: MHOM/FR/2008/LEM5700, RAW264.7; summary of the method: as §2
[15] = tested on: Leishmania donovani; assay: Antileishmanial activity against amastigote stage of Leishmania donovani (MHOM/ET/67/HU3) infected in mouse RAW264.7 cells assessed as reduction in parasitic proliferation measured by SYBR Green 1 dye based fluorescence assay; type: functional, organism-based; details: MHOM/ET/67/HU3, RAW264.7; summary of the method: as §2
[16] = Selectivity index, ratio of CC50 for mouse RAW264.7 cells to IC50 for amastigote stage of Leishmania amazonensis (MHOM/BR/73/M2269) infected in mouse RAW264.7 cells; type: toxicity, cell-based; details: read-out: Ratio CC50/IC50; summary of the method: as §1
[17] = tested on: Leishmania major; assay: Antileishmanial activity against amastigote stage of Leishmania major (MHOM/IL/81/BNI) infected in BALB/c mouse peritoneal macrophages assessed as reduction in parasitic proliferation measured after 4 days by MayGrunwald-Giemsa stain based microscopic method; type: functional, organism-based; details: Peritoneal macrophage, 96 h
Summary of the method: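 BALB/c peritoneal macrophages on glass slides, 1.5×10⁵ cells/mL in RPMI 1640 with 15% FBS, 24 h attachment. Infected with stationary-phase promastigotes (1.5×10⁶/mL) for 24 h at 37 °C, 5% CO₂. Washed, then exposed 4 days to 100, 10, 1, 0.1 μM (DMSO ≤1% final). Methanol-fixed, May-Grunwald-Giemsa stained, amastigotes counted in 100 macrophages per duplicate well. IC50 from amastigotes/macrophage. Run twice.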

CCCCCCCCCCCCCCCCOP(=O)([O-])OCC[N+](C)(C)C [MILTEFOSINE]
selectivity ratio [1]: 25.5 | selectivity ratio [2]: 8.7 | selectivity ratio [3]: 5.2 | IC50 [4]: 4.22 µM | selectivity ratio [5]: 23.5 | IC50 [6]: 8.33 µM | selectivity ratio [7]: 12.4 | selectivity ratio [8]: 29.9 | selectivity ratio [9]: 4.4 | CC50 at 96 h [10]: 36.8 µM | CC50 at 48 h [11]: 43 µM | selectivity ratio [12]: 14.5 | selectivity ratio [13]: 20.1 | IC50 [14]: 2.96 µM | IC50 [15]: 1.83 µM | selectivity ratio [16]: 10.2 | IC50 [17]: 1.44 µM
